Measurements from ChEMBL document CHEMBL1687725, “Pharmacokinetics and safety of caspofungin in older infants and toddlers” (Antimicrob Agents Chemother, 2009).

Columns and labels:
[1] = Cmax in plasma of in 17 […] old infants/toddlers measured on day 1 post dose; type: ADME, organism-based; details: human
[2] = AUC (0 to 24 hrs) in 2-11 years old children at 50 mg/m'2, iv dosed once daily measured on day 1 post dose; type: ADME, organism-based; parameters: time < 24 hr, route intravenous; details: human, plasma
Homo sapiens [3] = species on record: Homo sapiens; test: Clearance in 10 […] old infants/toddlers measured on day 1 post dose; type: ADME, organism-based; details: in vivo
[4] = Cmax in plasma of 12-17 years old adolescents at 50 mg/m'2, iv dosed once daily measured on day 4 post dose; type: ADME, organism-based; parameters: route intravenous; details: human
[5] = AUC (0 to 24 hrs) in adult human at 50 mg, iv dosed once daily measured on day 1 post dose; type: ADME, organism-based; parameters: time < 24 hr, dose 50 mg, route intravenous; details: plasma
[6] = AUC (0 to 24 hrs) in 17 […] old infants/toddlers measured on day 4 post dose; type: ADME, organism-based; parameters: time < 24 hr; details: human, plasma
[7] = AUC (0 to 24 hrs) in 12 […] old infants/toddlers measured on day 4 post dose; type: ADME, organism-based; parameters: time < 24 hr; details: human, plasma
[8] = Cmax in plasma of 3-24 months old infants/toddlers at 50 mg/m'2, iv dosed once daily measured on day 4 post dose; type: ADME, organism-based; parameters: route intravenous; details: human
Homo sapiens [9] = species on record: Homo sapiens; test: Clearance in 3 to 24 months old infants/toddlers measured on day 1 post dose; details: in vivo
Homo sapiens [10] = test: Clearance in 3-24 months old infants/toddlers at 50 mg/m'2, iv dosed once daily measured on day 1 post dose; type: ADME, organism-based; details: in vivo
Homo sapiens [11] = species on record: Homo sapiens; test: Clearance in 12 […] old infants/toddlers measured on day 1 post dose; type: ADME, organism-based; details: in vivo
[12] = Cmax in plasma of in 12 […] old infants/toddlers measured on day 1 post dose; type: ADME, organism-based; details: human
[13] = Cmax in plasma of in 13 […] old infants/toddlers measured on day 1 post dose; type: ADME, organism-based; details: human
[14] = Cmax in plasma of adult human at 50 mg, iv dosed once daily measured on day 3 to 14 post dose; type: ADME, organism-based; parameters: dose 50 mg, route intravenous
[15] = AUC (0 to 24 hrs) in 3-24 months old infants/toddlers at 50 mg/m'2, iv dosed once daily measured on day 1 post dose; type: ADME, organism-based; parameters: time < 24 hr, route intravenous; details: human, plasma
[16] = AUC (0 to 24 hrs) in infants/toddlers measured on day 4 post dose; details: human, plasma
Homo sapiens [17] = test: Clearance in adult human at 50 mg, iv dosed once daily measured on day 1 post dose; type: ADME, organism-based; details: in vivo
[18] = Cmax in plasma of 3-24 months old infants/toddlers at 50 mg/m'2, iv dosed once daily measured on day 1 post dose; type: ADME, organism-based; parameters: route intravenous; details: human
Homo sapiens [19] = species on record: Homo sapiens; test: Clearance in 17 […] old infants/toddlers measured on day 1 post dose; type: ADME, organism-based; details: in vivo
[20] = AUC (0 to 24 hrs) in 20 […] old infants/toddlers measured on day 4 post dose; type: ADME, organism-based; parameters: time < 24 hr; details: human, plasma
[21] = Cmax in plasma of 2-11 years old children at 50 mg/m'2, iv dosed once daily measured on day 4 post dose; type: ADME, organism-based; parameters: route intravenous; details: human
[22] = AUC (0 to 24 hrs) in adult human at 70 mg, iv dosed once daily measured on day 1 post dose; type: ADME, organism-based; parameters: dose 70 mg, time < 24 hr, route intravenous; details: plasma
[23] = AUC (0 to 24 hrs) in infants/toddlers measured on day 1 post dose; details: human, plasma
[24] = Cmax in plasma of adult human at 50 mg, iv dosed once daily measured on day 1 post dose; type: ADME, organism-based; parameters: dose 50 mg, route intravenous
[25] = AUC (0 to 24 hrs) in 3-24 months old infants/toddlers at 50 mg/m'2, iv dosed once daily measured on day 4 post dose; type: ADME, organism-based; parameters: time < 24 hr, route intravenous; details: human, plasma
[26] = AUC (0 to 24 hrs) in 10 […] old infants/toddlers measured on day 4 post dose; type: ADME, organism-based; parameters: time < 24 hr; details: human, plasma
Homo sapiens [27] = test: Clearance in 2-11 years old children at 50 mg/m'2, iv dosed once daily measured on day 1 post dose; type: ADME, organism-based; details: in vivo
Homo sapiens [28] = test: Clearance in adult human at 70 mg, iv dosed once daily measured on day 1 post dose; type: ADME, organism-based; details: in vivo
[29] = AUC (0 to 24 hrs) in 12 […] old infants/toddlers measured on day 1 post dose; type: ADME, organism-based; parameters: time < 24 hr; details: human, plasma
[30] = Cmax in plasma of in 20 […] old infants/toddlers measured on day 4 post dose; type: ADME, organism-based; details: human
Procedure, shortened: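 Infants/toddlers (10 to 24 months) with fever and neutropenia received caspofungin 50 mg/m2 once daily as a 1-h infusion. C1 is the observed plasma concentration at the end of the first (day 1) or fourth (day 4) infusion, sampled from 20 min before to 30 min after the end of infusion. Caspofungin was measured by HPLC with fluorescence detection.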

[31] = AUC (0 to 24 hrs) in 10 […] old infants/toddlers measured on day 1 post dose; type: ADME, organism-based; parameters: time < 24 hr; details: human, plasma
[32] = Cmax in plasma of in 17 years old infants/toddlers measured on day 4 post dose; type: ADME, organism-based; details: human
[33] = Cmax in plasma of adult human at 70 mg, iv dosed once daily measured on day 1 post dose; type: ADME, organism-based; parameters: dose 70 mg, route intravenous
[34] = Cmax in plasma of in 3 to 24 months old infants/toddlers measured on day 4 post dose; details: human
[35] = Cmax in plasma of in 10 […] old infants/toddlers measured on day 1 post dose; type: ADME, organism-based; details: human
Homo sapiens [36] = species on record: Homo sapiens; test: (§1) Cmax in plasma of in 12 […] old infants/toddlers measured on day 4 post dose; type: ADME, organism-based; details: in vivo
[37] = as §1; type: ADME, organism-based; details: human, plasma
[38] = AUC (0 to 24 hrs) in 12-17 years old adolescents at 50 mg/m'2, iv dosed once daily measured on day 1 post dose; type: ADME, organism-based; parameters: time < 24 hr, route intravenous; details: human, plasma
[39] = AUC (0 to 24 hrs) in 13 […] old infants/toddlers measured on day 4 post dose; type: ADME, organism-based; parameters: time < 24 hr; details: human, plasma
[40] = AUC (0 to 24 hrs) in adult human at 70 mg, iv dosed once daily measured on day 3 to 14 post dose; type: ADME, organism-based; parameters: dose 70 mg, time < 24 hr, route intravenous; details: plasma
[41] = Cmax in plasma of adult human at 70 mg, iv dosed once daily measured on day 3 to 14 post dose; type: ADME, organism-based; parameters: dose 70 mg, route intravenous
[42] = AUC (0 to 24 hrs) in 12-17 years old adolescents at 50 mg/m'2, iv dosed once daily measured on day 4 post dose; type: ADME, organism-based; parameters: time < 24 hr, route intravenous; details: human, plasma
[43] = AUC (0 to 24 hrs) in 2-11 years old children at 50 mg/m'2, iv dosed once daily measured on day 4 post dose; type: ADME, organism-based; parameters: time < 24 hr, route intravenous; details: human, plasma
[44] = Cmax in plasma of 12-17 years old adolescents at 50 mg/m'2, iv dosed once daily measured on day 1 post dose; type: ADME, organism-based; parameters: route intravenous; details: human
[45] = Cmax in plasma of in 10 years old infants/toddlers measured on day 4 post dose; type: ADME, organism-based; details: human
[46] = Cmax in plasma in infants/toddlers measured on day 4 post dose; details: human
[47] = AUC (0 to 24 hrs) in 17 […] old infants/toddlers measured on day 1 post dose; type: ADME, organism-based; parameters: time < 24 hr; details: human, plasma
Homo sapiens [48] = test: Cmin in plasma of 2-11 years old children at 50 mg/m'2, iv dosed once daily measured on day 1 post dose; type: ADME, organism-based; details: in vivo
Homo sapiens [49] = test: Clearance in 12-17 years old adolescents at 50 mg/m'2, iv dosed once daily measured on day 1 post dose; type: ADME, organism-based; details: in vivo
[50] = Cmax in plasma of 2-11 years old children at 50 mg/m'2, iv dosed once daily measured on day 1 post dose; type: ADME, organism-based; parameters: route intravenous; details: human
[51] = AUC (0 to 24 hrs) in 20 […] old infants/toddlers measured on day 1 post dose; type: ADME, organism-based; parameters: time < 24 hr; details: human, plasma
[52] = Cmax in plasma in infants/toddlers measured on day 1 post dose; details: human
[53] = Cmax in plasma of in […] infants/toddlers measured on day 1 post dose; type: ADME, organism-based; details: human
Homo sapiens [54] = species on record: Homo sapiens; test: Clearance in infants/toddlers measured on day 1 post dose; details: in vivo
[55] = AUC (0 to 24 hrs) in adult human at 50 mg, iv dosed once daily measured on day 3 to 14 post dose; type: ADME, organism-based; parameters: dose 50 mg, time < 24 hr, route intravenous; details: plasma

`CC[C@H](C)C[C@H](C)CCCCCCCCC(=O)N[C@H]1C[C@@H](O)[C@@H](NCCN)NC(=O)[C@@H]2[C@@H](O)CCN2C(=O)[C@H]([C@H](O)CCN)NC(=O)[C@H]([C@H](O)[C@@H](O)c2ccc(O)cc2)NC(=O)[C@@H]2C[C@@H](O)CN2C(=O)[C@H]([C@@H](C)O)NC1=O` [CASPOFUNGIN] gave a Cmax [1] of 13900 ng/mL, an AUC(0-t) at 24 h [2] of 96400 ng·h/mL and a CL (Homo sapiens [3]) of 4.37 ml/min/m2. The Cmax [4] was 12900 ng/mL, the AUC(0-t) at 24 h [5] was 70600 ng·h/mL and the AUC at 24 h [6] was 135 µg·h/mL. It also gave an AUC at 24 h [7] of 122 µg·h/mL, a Cmax [8] of 17200 ng/mL and a CL (Homo sapiens [9]) of 5.98 ml/min/m2. The CL (Homo sapiens [10]) was 6.05 ml/min/m2, the CL (Homo sapiens [11]) was 6.44 ml/min/m2 and the Cmax [12] was 17500 ng/mL. It also gave a Cmax [13] of 15800 ng/mL, a Cmax [14] of 9390 ng/mL and an AUC(0-t) at 24 h [15] of 120 µg·h/mL. The AUC at 24 h [16] was 171 µg·h/mL, the CL (Homo sapiens [17]) was 6.07 ml/min/m2 and the Cmax [18] was 17500 ng/mL. For the same molecule, the CL (Homo sapiens [19]) was 4.94 ml/min/m2, the AUC at 24 h [20] was 122 µg·h/mL and the Cmax [21] was 15600 ng/mL. The AUC(0-t) at 24 h [22] was 97100 ng·h/mL, the AUC(0-t) at 24 h [23] was 120 µg·h/mL and the Cmax [24] was 7670 ng/mL. For the same molecule, the AUC at 24 h [25] was 130 µg·h/mL, the AUC at 24 h [26] was 114 µg·h/mL and the CL (Homo sapiens [27]) was 7.78 ml/min/m2. For the same molecule, the CL (Homo sapiens [28]) was 5.2 ml/min/m2, the AUC(0-t) at 24 h [29] was 109 µg·h/mL and the Cmax [30] was 12100 ng/mL. It also gave an AUC(0-t) at 24 h [31] of 160 µg·h/mL, a Cmax [32] of 16400 ng/mL and a Cmax [33] of 10000 ng/mL. It also gave a Cmax [34] of 16900 ng/mL, a Cmax [35] of 14500 ng/mL and a Cmax (Homo sapiens [36]) of 17.96 µg/mL. For the same molecule, the Cmax [37] was 15900 ng/mL, the AUC(0-t) at 24 h [38] was 77600 ng·h/mL and the AUC at 24 h [39] was 121 µg·h/mL. The AUC at 24 h [40] was 154 µg·h/mL, the Cmax [41] was 13300 ng/mL and the AUC at 24 h [42] was 117 µg·h/mL. For the same molecule, the AUC at 24 h [43] was 115 µg·h/mL, the Cmax [44] was 8950 ng/mL and the Cmax [45] was 15200 ng/mL. It also gave a Cmax [46] of 21300 ng/mL, an AUC(0-t) at 24 h [47] of 102 µg·h/mL and a Cmin (Homo sapiens [48]) of 1.09 µg/mL. The CL (Homo sapiens [49]) was 6.3 ml/min/m2, the Cmax [50] was 14000 ng/mL and the AUC(0-t) at 24 h [51] was 97400 ng·h/mL. For the same molecule, the Cmax [52] was 21500 ng/mL, the Cmax [53] was 13000 ng/mL and the CL (Homo sapiens [54]) was 6.82 ml/min/m2. It also gave an AUC at 24 h [55] of 103 µg·h/mL.
